SR-BI HDL uptake: inhibitors of SR-BI mediated HDL lipid uptake, primary screen, ldlA[mSR-BI] cells, fluorescence, single point. ldlA[mSR-BI] CHO cells, DiI-HDL uptake fluorescence, 3 h. inhibition, % at 12.5 µM. 320,000 compounds, 0.96% hits. AID 488896, 2010;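 active means mean replicate inhibition of at least 70% and a set share of replicates each scoring 70 or more; inconclusive means meets just one of the two criteria; inactive means fails both criteria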;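 further: 0% = median of neutral control wells and 100% = median of positive control wells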
AHR act: AHR activators, primary screen, cell-based, luminescence, luciferase reporter, human | activation, % at 5 µM | Aryl hydrocarbon receptor (Homo sapiens), P35869 | 320,000 compounds, 2.5% hits | AHR-responsive luciferase reporter cells | AID 2796, 2010; in the data active means activation above about 47%;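 further: 0% = vehicle wells and 100% = reference agonist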
SR-BI uptake up: activators of SR-BI mediated DiI-HDL uptake, primary screen, ldlA[mSR-BI] CHO cells, DiI fluorescence. activation, % at 12.5 µM. 3 h; 100 = double the neutral-control signal. 320,000 compounds, 0.096% hits;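 active means mean replicate activation of at least 60% and every replicate at or above 60%; inconclusive means mean or all-replicate condition met, but not both; inactive means mean below 60% and not all replicates reaching 60%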;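 further: 0% = median plate neutral-control signal and 100% = twice that signal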
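material = CHO ldlA[mSR-BI] cells | medium = Ham's F12 with 0.5% BSA, HEPES 25 mM, pH 7.4 | reagent = fluorescent DiI-HDL, 10 µg/mL final | compound dosing = single-point compound dose | incubation = 3 h, 37 °C | measured by = bottom-read fluorescence, 550/595 nm | measure = HDL uptake via cellular fluorescence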
GAA850 FXN act: FXN promoter activators, primary screen, cell-based, luciferase luminescence, HEK293 lucGAA850; HEK293 lucGAA850 FXN promoter luciferase reporter, 24 h; percent of 10 µM SAHA response; activation, % at 6 µM; 360,000 compounds, 0.56% hits; AID 540364, 2011;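 active means activation above the average of all compounds screened plus 3 SD, cutoff fixed separately per campaign, cut at about 7.5% in these data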;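 further: 0% = DMSO wells and 100% = 10 µM SAHA wells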
GASC-1 inh: inhibitors of GASC-1 histone demethylase, primary screen, biochemical, fluorescence, DELFIA europium | Lysine-specific demethylase 4C (Homo sapiens), Q9H3R0 | GST-JMJD2C(1-420) H3K9me3 demethylation | inhibition, % at 2.35 µM | 330,000 compounds, 0.069% hits | AID 2099, 2009;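 active means more than half of a compound's replicate wells show inhibition beyond 50%, single wells judged on their own value; inconclusive means some, but no more than half, of replicates pass 50% inhibition; inactive means no replicate passes 50% inhibition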;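 further: signal counts dimethyl H3K9 product captured on neutravidin plate; 0% = median of DMSO wells and 100% = 0.3 times that DMSO median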
Target sequence (Q9H3R0 1-420 limits assumed): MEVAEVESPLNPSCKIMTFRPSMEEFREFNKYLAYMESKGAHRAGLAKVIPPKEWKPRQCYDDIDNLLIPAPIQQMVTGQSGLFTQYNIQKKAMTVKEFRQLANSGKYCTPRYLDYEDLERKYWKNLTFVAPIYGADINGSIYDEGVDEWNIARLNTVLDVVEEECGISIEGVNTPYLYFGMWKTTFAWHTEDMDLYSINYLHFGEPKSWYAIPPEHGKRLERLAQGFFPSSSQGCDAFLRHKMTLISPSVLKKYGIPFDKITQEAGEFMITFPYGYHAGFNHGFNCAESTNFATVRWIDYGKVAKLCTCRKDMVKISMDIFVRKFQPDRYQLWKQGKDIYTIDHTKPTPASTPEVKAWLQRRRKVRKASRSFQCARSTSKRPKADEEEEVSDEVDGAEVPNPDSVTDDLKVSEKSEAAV
Starred values were filed as active, the others as inactive; ? = inconclusive; · = no result shown. Most compounds without a hit are left out; they make up all but 3.7% or so of the library.

SMILES	SR-BI HDL uptake	AHR act	SR-BI uptake up	GAA850 FXN act	GASC-1 inh
CCN(CC)S(=O)(=O)c1ccc(N2CCCCC2)c(NC(=O)/C(C#N)=C/c2ccc(OC)cc2)c1	8	3	-8	1	-1
Cc1ccc(-c2nnn3c2nc(NC(C)C)c2ccccc23)cc1	29	21	-29	5	-10
COC(=O)c1cc(-c2ccc(OC)cc2F)nc2nc(SC)[nH]c(=O)c12	·	-2	·	1	-1
O=C(NNc1c2ccccc2nc2ccccc12)c1ccccc1O	?	129*	-72	5	2
CC(=NCCc1ccccc1)C1=C(O)CSC1=O	-15	49*	15	2	-2
Cn1nccc1NC(=O)CSCC(=O)O	-20	-1	20	0	9
COc1ccc(C(=O)Nc2cccc(/C(C)=N/NC(=O)c3ccc([N+](=O)[O-])cc3)c2)cc1OC	71*	29	-71	0	8
O=C(N/N=C\c1cn[nH]c1-c1ccccc1)c1cccnc1	-1	72*	1	0	4
Cc1ccc(CNC(=O)[C@@H](NC(=O)C2CCN(C(=O)[C@@H]3CCCN3)CC2)C(C)C)cc1	-1	0	1	0	12
COc1ccc(-c2nc(CCl)cs2)cc1OC	-15	14	15	1	-8
COc1ccccc1-c1oc2ccccc2c1-c1ccc2cc[nH]c2c1	80*	22	-80	3	-9
Cc1nc(N)sc1N=Nc1ccc(Br)cc1	29	146*	-29	6	?
CCN(CC)c1ccc2c(Cl)c(Br)c(=O)oc2c1	-22	53*	22	-4	4
COc1cccc(/C=N/NC(=O)c2nnn(-c3nonc3N)c2C(C)C)c1	38	-1	-38	1	-9
CN(C)C(=C(C#N)C#N)N1CCN(c2ccc(Cl)c(Cl)c2)CC1	37	62*	-37	2	-10
Cc1ccc2nc(C(Cl)(Cl)Cl)nc(N/N=C/c3ccc([N+](=O)[O-])cc3)c2c1	91*	·	-91	-2	·
CCN(CC(=O)Nc1ccc(NC(C)=O)cc1)C(=O)/C=C/c1ccc(S(=O)(=O)N2CCCCCC2)cc1	15	11	-15	1	0
COc1c(C(=O)Nc2ccc3[nH]c(=O)[nH]c3c2)cc2ccccc2c1Br	78*	-5	-78	3	9
Cc1cccc(-c2nnn3c2nc(NCCc2ccc(S(N)(=O)=O)cc2)c2ccccc23)c1	-7	50*	7	3	6
COCCNC(=S)N/N=C(\C)c1ccc(OC)cc1	-6	54*	6	3	-15
Cc1cc(C(=O)Nc2ccccc2)oc1C	20	0	-20	1	-4
O=C1CC(NCc2cccs2)C(=O)N1c1ccc(Cl)cc1 (configuration not stated)	-31	72*	31	-1	0
O=C(N/N=C/c1ccc2c(c1)OCO2)c1cc(-c2ccco2)nc2ccccc12	-2	·	2	-3	·
COc1ccc(-c2nc(-c3ccc(NC(=O)c4ccc(Br)o4)cc3)no2)cc1OC	79*	23	-79	1	-2
C=CCN(C(=O)COc1ccccc1)c1nnc(-c2ccncc2)s1	16	1	-16	0	10
SMILES	SR-BI HDL uptake	AHR act	SR-BI uptake up	GAA850 FXN act	GASC-1 inh
OC[C@@H]1CN(Cc2ccccc2)C[C@H](n2cnc3c(Nc4ccccc4)ncnc32)O1	·	·	·	0	·
O=C(NNC(=S)NC(=O)c1ccc(Br)cc1)c1cccc([N+](=O)[O-])c1	-8	53*	8	1	-3
Fc1ccccc1-c1csc(=Nc2cccnc2)n1CCCn1ccnc1	-26	70*	26	-3	0
CCC(C)(C)NC(=O)C(c1cccc(OC)c1OC)N(CCC(C)C)C(=O)CCC(=O)Nc1cc(C)on1 (configuration not stated)	0	-3	0	-2	-9
O=C(NNC(=S)NC(=O)c1ccccc1[N+](=O)[O-])c1ccccc1O	84*	-1	-84	3	-28
C=CCOc1c(Br)cc(/C=N/NC(=O)Cc2ccc(C(F)(F)F)cc2[N+](=O)[O-])cc1OC	75*	12	-75	0	4
COc1ccc(Nc2nnc(-c3ccc(N4CCOCC4)c([N+](=O)[O-])c3)c3ccccc23)cc1	79*	·	-79	0	·
CC(C)Oc1ccc(S(=O)(=O)N2CCOCC2)cc1NC(=O)CN1C(=O)c2ccccc2C1=O	-8	·	8	1	·
Cc1cc(-c2ccccc2)n2ncc(-c3ccccc3)c2n1	19	57*	-19	-1	-19
COc1cccc(NC(=O)COC(=O)c2sccc2C)c1	17	0	-17	4	10
CCN(CC)S(=O)(=O)c1ccc(-c2nnc(SCc3nnc(-c4ccc(C)cc4)o3)n2CC)cc1	72*	6	-72	-2	-4
Cc1nc2nc(-c3ccccc3)nn2c(C)c1Cl	-15	55*	15	6	4
NNC(=O)CN1CCCc2ccccc21	-10	71*	10	-3	-14
Cc1ccc(NC(=O)Nc2ccc(F)c(Cl)c2)cc1	·	3	·	1	?
CC(=O)n1cc(C(C[N+](=O)[O-])SCCN)c2ccccc21 (configuration not stated)	22	51*	-22	1	4
COc1ccc(/C=C/C2=CC(C)(C)NC(=S)N2)cc1OC	83*	11	-83	0	-2
CCOc1ncccc1C(=O)Nc1ccccc1C(=O)NCc1ccc2c(c1)OCO2	27	4	-27	0	-3
COc1ccc2c(c1)CCc1sc(NC(=O)c3ccco3)nc1-2	20	4	-20	2	3
CC1=C(C(=O)OC(C)C)C(c2cccc([N+](=O)[O-])c2)n2c(cc(=O)[nH]c2=S)N1 (configuration not stated)	27	0	-27	1	5
Cn1cc(Cl)c(C(=O)Nc2nccs2)n1	·	3	·	2	·
Nc1ccc(S(N)(=O)=O)cc1N	-9	115*	9	6	9
Cc1c(C(=O)OCC(C)C)[nH]c2c1C(=O)CC(c1cccs1)C2 (configuration not stated)	3	19	·	0	-7
CCN1C(=O)N(C)C(N(O)C(=O)NC)C1(C)C (configuration not stated)	-7	1	7	2	39
C[n+]1ccccc1Nc1cc([N+](=O)[O-])ccc1N	13	0	-13	0	-9

High-throughput results as filed in PubChem.
